{"source": "ChEMBL document CHEMBL3877303", "about": "(J Med Chem, 2017)", "key": {"[1]": {"assay": "Cell cycle arrest in human GISTT1 cells assessed as accumulation at G0/G1 phase at 1 uM after 24 hrs by propidium iodide/RNase staining based flow cytometry", "assay_type": "functional", "outline": "(§1)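 Cells were exposed to serially diluted compound, then fixed in cold 70% ethanol overnight at -20 °C. They were stained with PI/RNase buffer for DNA-content cell-cycle analysis.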"}, "[2]": {"target": "T1, Mast/stem cell growth factor receptor Kit (Homo sapiens, UniProt P10721)", "T1 sequence (P10721 whole entry)": "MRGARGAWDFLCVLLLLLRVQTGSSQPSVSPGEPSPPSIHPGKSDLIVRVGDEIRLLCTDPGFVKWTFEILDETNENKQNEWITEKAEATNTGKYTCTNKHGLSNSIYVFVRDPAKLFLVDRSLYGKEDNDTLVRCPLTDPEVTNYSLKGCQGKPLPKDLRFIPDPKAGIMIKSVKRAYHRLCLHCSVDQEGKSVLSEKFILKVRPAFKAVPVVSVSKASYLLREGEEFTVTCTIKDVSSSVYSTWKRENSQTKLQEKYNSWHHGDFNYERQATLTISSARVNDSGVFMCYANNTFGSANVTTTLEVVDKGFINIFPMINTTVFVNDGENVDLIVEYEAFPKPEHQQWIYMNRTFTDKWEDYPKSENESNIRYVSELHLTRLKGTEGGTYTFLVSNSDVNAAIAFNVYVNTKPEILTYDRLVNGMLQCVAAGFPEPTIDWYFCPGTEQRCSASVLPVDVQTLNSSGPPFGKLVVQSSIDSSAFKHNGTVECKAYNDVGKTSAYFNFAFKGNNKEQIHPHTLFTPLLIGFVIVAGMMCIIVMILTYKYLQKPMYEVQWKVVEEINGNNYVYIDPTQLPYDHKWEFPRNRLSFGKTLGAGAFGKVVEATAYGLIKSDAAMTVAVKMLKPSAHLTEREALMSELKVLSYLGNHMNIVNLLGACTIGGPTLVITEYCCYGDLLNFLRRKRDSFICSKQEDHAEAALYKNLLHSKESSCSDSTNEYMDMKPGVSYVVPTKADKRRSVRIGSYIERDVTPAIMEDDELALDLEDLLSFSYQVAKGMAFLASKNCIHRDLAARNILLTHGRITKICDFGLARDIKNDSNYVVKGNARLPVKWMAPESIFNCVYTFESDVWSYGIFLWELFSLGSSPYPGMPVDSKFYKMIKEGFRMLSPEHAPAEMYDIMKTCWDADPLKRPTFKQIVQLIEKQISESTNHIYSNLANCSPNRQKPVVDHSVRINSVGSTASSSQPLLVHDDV", "settings": "GISTT1, 1 uM"}, "[3]": {"target": "T1, Mast/stem cell growth factor receptor Kit", "settings": "1 uM"}, "[4]": {"target": "T1, Mast/stem cell growth factor receptor Kit", "settings": "GISTT1, 1 uM", "remark": "listed apart in the source"}, "[5]": {"target": "T1, Mast/stem cell growth factor receptor Kit", "settings": "GISTT1, 1 uM", "remark": "listed apart in the source"}, "[6]": {"target": "T1, Mast/stem cell growth factor receptor Kit", "assay": "Inhibition of c-KIT mediated signaling pathways assessed as reduction in Stat3/5 phosphorylation at Y705/Y694 in human GISTT1 cells at 0.03 to 10 uM measured after 2 hrs by immunoblotting", "assay_type": "cell-based", "outline": "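GIST-T1 cells treated with DMSO or serially diluted compound for 2 h. Cells lysed in RIPA buffer with protease/phosphatase inhibitors, protein quantified by BCA, SDS-PAGE, PVDF transfer, milk block, primary/secondary antibodies, ECL detection; beta-actin loading control.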"}, "[7]": {"target": "T2, BCR/ABL p210 fusion protein (Homo sapiens, UniProt A1Z199)", "T2 sequence (A1Z199 1-97)": "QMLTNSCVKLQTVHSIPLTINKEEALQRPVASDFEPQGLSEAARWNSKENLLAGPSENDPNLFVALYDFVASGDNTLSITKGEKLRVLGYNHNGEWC", "assay": "Inhibition of human BCR/ABL p210 fusion protein expressed in BAF3 cells assessed as growth inhibition measured after 72 hrs by CellTiter-Glo or CCK8 assay", "assay_type": "cell-based", "outline": "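Seeded at 1 to 2.5×10^4 cells/mL with various compound concentrations, 72 h. Viability read by CellTiter-Glo luminescence or CCK-8 absorbance (450/655 nm), normalized to DMSO control, GI50 from curve fit, triplicate testing.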"}, "[8]": {"assay": "Antiproliferative activity against human K562 cells measured after 72 hrs by CellTiter-Glo or CCK8 assay", "assay_type": "functional", "settings": "K562, 72 h"}, "[9]": {"assay": "Antiproliferative activity against human MEG01 cells measured after 72 hrs by CellTiter-Glo or CCK8 assay", "assay_type": "functional", "settings": "MEG-01, 72 h"}, "[10]": {"target": "T2, BCR/ABL p210 fusion protein", "assay": "Inhibition of BCR/ABL p210 fusion protein mediated signaling pathways assessed as reduction in CrkL phosphorylation at Y207 in human MEG01 cells at 0.01 to 3 uM measured after 2 hrs by immunoblotting", "assay_type": "cell-based", "settings": "MEG-01", "outline": "(§2)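 After an ice-cold PBS wash, cells were lysed in RIPA buffer (50 mM Tris pH 8.0) with protease and phosphatase inhibitors, and protein was quantified by BCA. Lysates were run on SDS-PAGE, transferred to PVDF and blocked in 5% milk/TBST. Phospho- and total proteins were probed by immunoblot with ECL detection; β-actin served as loading control.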"}, "KU812 cell line": {"tested_on": "KU812 cell line", "assay": "Induction of apoptosis in human KU812 cells assessed as increase in cleaved caspase-3 level at 0.1 to 3 uM by Western blot analysis", "assay_type": "functional, cell-based", "outline": "(§3)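 Cells were treated with DMSO or serially diluted compound for the indicated periods. They were washed in ice-cold PBS and lysed in RIPA buffer with protease/phosphatase inhibitors, and protein was quantified by BCA. Lysates were resolved by SDS-PAGE, transferred to PVDF and blocked in 5% milk/TBST. Blots were probed for PARP and caspase-3, with β-actin as loading control, and detected by ECL.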"}, "[11]": {"assay": "Cmax in Sprague-Dawley rat at 1 mg/kg, iv", "assay_type": "ADME, organism-based", "parameters": "dose 1 mg/kg, route intravenous", "settings": "in vivo", "outline": "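Male Sprague-Dawley rats aged six to eight weeks were fasted overnight and then dosed iv or orally. Blood (~0.2 mL) was drawn from the jugular vein into heparin and kept on ice. Sampling was at 1 min to 8 h for iv and 5 min to 24 h for oral. Plasma was separated by centrifugation at 2-8 °C and stored at -80 °C until analysis.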"}, "[12]": {"target": "T1, Mast/stem cell growth factor receptor Kit", "assay": "Inhibition of c-KIT mediated signaling pathways assessed as reduction in S6 phosphorylation at S235/236 in human GIST882 cells at 0.03 to 10 uM measured after 2 hrs by immunoblotting", "assay_type": "cell-based", "outline": "as §2"}, "[13]": {"assay": "Antiproliferative activity against human KU812 cells measured after 72 hrs by CellTiter-Glo or CCK8 assay", "assay_type": "functional", "settings": "KU812, 72 h"}, "[14]": {"target": "T2, BCR/ABL p210 fusion protein", "assay": "Inhibition of BCR/ABL p210 fusion protein mediated signaling pathways assessed as reduction in ERK phosphorylation at T202/Y204 in human K562 cells at 0.01 to 3 uM measured after 2 hrs by immunoblotting", "assay_type": "cell-based", "outline": "as §2"}, "[15]": {"assay": "Cell cycle arrest in human GISTT1 cells assessed as accumulation at G0/G1 phase at 0.3 uM after 24 hrs by propidium iodide/RNase staining based flow cytometry", "assay_type": "functional", "outline": "as §1"}, "[16]": {"tested_on": "Mast/stem cell growth factor receptor Kit (Homo sapiens), P10721 [V559D,T670I]", "sequence (P10721 whole entry V559D/T670I, the tested form may be a part)": "as the sequence (P10721 whole entry) above, with V559D, T670I counted along it", "assay": "Inhibition of Tel-fused c-KIT T670I/V559D double mutant (unknown origin) expressed in BAF3 cells assessed as growth inhibition measured after 72 hrs by CellTiter-Glo or CCK8 assay", "assay_type": "cell-based", "outline": "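BaF3 lines were made by retroviral transduction with kinase-fusion MSCV vectors packaged in HEK293T cells. Cells were selected with puromycin for 48 h, then selected again without IL-3 so growth depends on the introduced kinase. […] They were seeded at 1 to 2.5×10^4 cells/mL with compound dilutions and incubated 72 h. Viability was read by CellTiter-Glo luminescence or CCK-8 absorbance (450/655 nm), normalized to DMSO control; GI50 was curve-fitted from triplicate tests.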"}, "[17]": {"assay": "Cell cycle arrest in human K562 cells assessed as accumulation at G0/G1 phase at 0.3 uM after 24 hrs by propidium iodide/RNase staining based flow cytometry", "assay_type": "functional", "outline": "as §1"}, "[18]": {"target": "Discoidin domain-containing receptor 2 (Homo sapiens, UniProt Q16832)", "sequence (Q16832 whole entry, the tested form may be a part)": "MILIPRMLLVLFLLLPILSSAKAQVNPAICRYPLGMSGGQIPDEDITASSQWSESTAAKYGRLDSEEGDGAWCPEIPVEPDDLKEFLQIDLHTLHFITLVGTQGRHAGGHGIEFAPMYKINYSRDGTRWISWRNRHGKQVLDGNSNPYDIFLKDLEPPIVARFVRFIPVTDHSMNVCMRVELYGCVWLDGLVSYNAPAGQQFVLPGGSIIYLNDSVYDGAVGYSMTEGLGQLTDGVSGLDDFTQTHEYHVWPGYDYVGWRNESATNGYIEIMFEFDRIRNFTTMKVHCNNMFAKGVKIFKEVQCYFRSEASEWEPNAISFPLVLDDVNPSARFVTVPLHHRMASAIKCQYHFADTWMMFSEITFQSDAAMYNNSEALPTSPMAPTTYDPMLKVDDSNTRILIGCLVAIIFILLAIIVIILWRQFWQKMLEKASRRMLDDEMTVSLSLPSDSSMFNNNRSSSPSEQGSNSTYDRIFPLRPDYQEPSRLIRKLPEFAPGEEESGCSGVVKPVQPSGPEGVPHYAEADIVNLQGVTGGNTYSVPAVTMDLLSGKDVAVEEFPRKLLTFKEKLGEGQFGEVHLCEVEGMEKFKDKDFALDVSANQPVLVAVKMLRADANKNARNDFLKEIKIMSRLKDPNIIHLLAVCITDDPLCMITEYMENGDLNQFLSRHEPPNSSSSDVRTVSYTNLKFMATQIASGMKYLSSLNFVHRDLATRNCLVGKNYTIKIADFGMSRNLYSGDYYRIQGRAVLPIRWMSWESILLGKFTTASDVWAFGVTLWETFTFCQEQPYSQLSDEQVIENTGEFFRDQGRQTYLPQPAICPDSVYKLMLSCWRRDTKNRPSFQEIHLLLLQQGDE", "assay": "Inhibition of recombinant His-tagged human DDR2 cytoplasmic domain expressed in baculovirus expression system measured after 1 hr by FRET based Z'Lyte assay", "outline": "(§4)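 Z'-LYTE FRET biochemical kinase assay run by Invitrogen on selected kinases identified from binding profiling; IC50 from dose-response.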"}, "[19]": {"target": "T2, BCR/ABL p210 fusion protein", "assay": "Inhibition of BCR/ABL p210 fusion protein mediated signaling pathways assessed as reduction in ERK phosphorylation at T202/Y204 in human MEG01 cells at 0.01 to 3 uM measured after 2 hrs by immunoblotting", "assay_type": "cell-based", "settings": "MEG-01", "outline": "as §2"}, "[20]": {"target": "Tyrosine-protein kinase Blk (Homo sapiens, UniProt P51451)", "sequence (P51451 whole entry, the tested form may be a part)": "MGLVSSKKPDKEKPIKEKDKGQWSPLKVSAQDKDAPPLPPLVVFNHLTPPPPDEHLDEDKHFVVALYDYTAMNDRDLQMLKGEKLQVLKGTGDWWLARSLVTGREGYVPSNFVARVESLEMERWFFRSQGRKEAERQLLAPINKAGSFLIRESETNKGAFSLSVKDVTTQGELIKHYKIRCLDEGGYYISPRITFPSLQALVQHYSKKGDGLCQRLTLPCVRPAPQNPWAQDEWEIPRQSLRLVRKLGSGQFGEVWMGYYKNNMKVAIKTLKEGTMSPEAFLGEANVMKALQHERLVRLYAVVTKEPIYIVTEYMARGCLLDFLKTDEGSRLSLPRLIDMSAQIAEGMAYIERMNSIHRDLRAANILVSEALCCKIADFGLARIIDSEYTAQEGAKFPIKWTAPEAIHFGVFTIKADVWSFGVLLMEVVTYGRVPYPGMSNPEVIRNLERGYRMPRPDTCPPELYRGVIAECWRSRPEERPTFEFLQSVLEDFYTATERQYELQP", "assay": "Inhibition of full length recombinant His-tagged human BLK cytoplasmic domain expressed in baculovirus expression system measured after 1 hr by FRET based Z'Lyte assay", "outline": "as §4"}, "GISTT1": {"tested_on": "GISTT1", "assay": "Induction of apoptosis in human GISTT1 cells assessed as cleavage of PARP at 0.1 to 3 uM by Western blot analysis", "assay_type": "functional, cell-based", "outline": "as §3"}, "[21]": {"assay": "Anticancer activity against human GISTT1 cells xenografted in nu/nu mouse assessed as tumor weight at 50 mg/kg, po administered daily via oral gavage measured 21 days post compound treatment (reference value: 2.86 g)"}}, "note": "Active and inactive are the calls of the source. The calls are words filed in the database; no cut-off is given here.", "data": [{"smiles": "Cc1ccc(NC(=O)c2ccc(CN3CCN(C)CC3)cc2)cc1Nc1nccc(-c2cccnc2)n1", "note": "[IMATINIB]", "values": [{"measurement": "Activity", "setting": "[1]", "value": "Active"}, {"measurement": "inhibition", "setting": "[2]", "value": "Active"}, {"measurement": "inhibition", "setting": "[3]", "value": "Active"}, {"measurement": "inhibition", "setting": "[4]", "value": "Active"}, {"measurement": "inhibition", "setting": "[5]", "value": "Active"}]}, {"smiles": "Cc1ccc(C(=O)N2CCC(Oc3cc(NC(=O)c4ccc(CN5CCN(C)CC5)c(C(F)(F)F)c4)ccc3C)CC2)cn1", "values": [{"measurement": "inhibition", "setting": "[6]", "value": "Active"}, {"measurement": "GI50", "setting": "[7]", "value": 33, "unit": "nM"}, {"measurement": "GI50", "setting": "[8]", "value": 27, "unit": "nM"}, {"measurement": "GI50", "setting": "[9]", "value": 20, "unit": "nM"}, {"measurement": "inhibition", "setting": "[10]", "value": "Active"}, {"measurement": "Activity", "setting": "KU812 cell line", "value": "Active"}, {"measurement": "Cmax", "setting": "[11]", "value": 825, "unit": "ng/mL"}, {"measurement": "inhibition", "setting": "[12]", "value": "Active"}, {"measurement": "GI50", "setting": "[13]", "value": 56, "unit": "nM"}, {"measurement": "inhibition", "setting": "[14]", "value": "Active"}, {"measurement": "Activity", "setting": "[15]", "value": "Active"}, {"measurement": "GI50", "setting": "[16]", "value": 1010, "unit": "nM"}, {"measurement": "Activity", "setting": "[17]", "value": "Active"}, {"measurement": "IC50", "setting": "[18]", "value": 325, "unit": "nM"}, {"measurement": "inhibition", "setting": "[19]", "value": "Active"}, {"measurement": "IC50", "setting": "[20]", "value": 81, "unit": "nM"}, {"measurement": "Activity", "setting": "GISTT1", "value": "Active"}, {"measurement": "Activity", "setting": "[21]", "value": 2.19, "unit": "g"}]}]}
